Assay [1] relates to Rattus norvegicus. In words: Detoxification of acetaldehyde in aldehyde dehydrogenase inhibitor disuifiram/ethanol-treated rat assessed as reduction of blood acetaldehyde level at 8 mmol/kg, ip administered 1 hr prior to ethanol treatment measured after 1 hr by head space gas chromatographic analysis.
Assay [2] relates to Rattus norvegicus. The experiment in a line: Detoxification of acetaldehyde in ethanol-1-[14C]-treated Sprague-Dawley rat assessed as [14C]-3-acetyl-2,5,5-trimethylthiazolidine-4-carboxylic acid excretion in urine by measuring administered dose of ethanol-1-[14C] at 8.1 mmol/kg, po administered with 65 mmol/kg ethanol-1-[14C] measured for 24 hrs by inverse isotope dilution method in presence of Ac2O relative to control. Format: functional. An outline of the steps: (§1)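 Male Sprague-Dawley rats (190–280 g), given the test agent 1 h before ethanol-1-14C (65 mmol/kg, 200 mg/mL in isotonic saline, 0.8–1.4 μCi/rat), or at the same time as it for the simultaneous-dosing lines. Held in metabolism cages for 24 h. Urine plus washings were filtered and 400 mg unlabeled carrier added. The mix was acetylated with Ac2O, purified by preparative TLC and recrystallized from EtOAc to constant specific activity. Radioactivity was then scintillation counted.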

The subject of assay [3] is Rattus norvegicus. In words: Detoxification of acetaldehyde in ethanol-1-[14C]-treated Sprague-Dawley rat assessed as [14C]-3-acetyl-2,5,5-trimethylthiazolidine-4-carboxylic acid excretion in urine by measuring administered dose of ethanol-1-[14C] at 8.1 mmol/kg, po administered 1 hr prior to 65 mmol/kg ethanol-1-[14C] treatment measured for 24 hrs by inverse isotope dilution method in presence of Ac2O relative to control. Format: functional. An outline of the steps: as §1

For assay [4], the system named is Rattus norvegicus. In words: Detoxification of acetaldehyde in ethanol-1-[14C]-treated Sprague-Dawley rat assessed as [14C]-3-acetyl-2,5,5-trimethylthiazolidine-4-carboxylic acid excretion in urine by measuring administered dose of ethanol-1-[14C] at 8.1 mmol/kg, ip administered 1 hr prior to 65 mmol/kg ethanol-1-[14C] treatment measured for 24 hrs by inverse isotope dilution method in presence of Ac2O relative to control. Format: functional. An outline of the steps: as §1

The subject of assay [5] is Rattus norvegicus. The experiment in a line: Detoxification of acetaldehyde in aldehyde dehydrogenase inhibitor disuifiram/ethanol-1-[14C]-treated Sprague-Dawley rat assessed as [14C]-3-acetyl-2,5,5-trimethylthiazolidine-4-carboxylic acid excretion in urine by measuring administered dose of ethanol-1-[14C] at 8.1 mmol/kg, po administered 1 hr prior to 65 mmol/kg ethanol-1-[14C] treatment measured for 24 hrs by inverse isotope dilution method in presence of Ac2O relative to control. It counts as functional. Details: scale not given: the % may be the effect or the level left. An outline of the steps:
as §1

The subject of assay [6] is Rattus norvegicus. The experiment in a line: Detoxification of acetaldehyde in aldehyde dehydrogenase inhibitor disuifiram/ethanol-1-[14C]-treated Sprague-Dawley rat assessed as [14C]-3-acetyl-2,5,5-trimethylthiazolidine-4-carboxylic acid excretion in urine by measuring administered dose of ethanol-1-[14C] at 2 mmol/kg, ip administered first dose at 0.25 hrs prior to 43.5 mmol/kg ethanol-1-[14C] treatment followed by 4 doses of compound at 0.75 hrs, 3 hrs, 5 hrs, 7 hrs measured for 24 hrs by inverse isotope dilution method in presence of Ac2O relative to control. Details: scale not given: the % may be the effect or the level left. Format: functional.

Assay [7] relates to Rattus norvegicus. In words: Detoxification of acetaldehyde in aldehyde dehydrogenase inhibitor pargyline/ethanol-1-[14C]-treated Sprague-Dawley rat assessed as [14C]-3-acetyl-2,5,5-trimethylthiazolidine-4-carboxylic acid excretion in urine by measuring administered dose of ethanol-1-[14C] at 8.1 mmol/kg, ip administered 1 hr prior to 65 mmol/kg ethanol-1-[14C] treatment measured for 24 hrs by inverse isotope dilution method in presence of Ac2O relative to control. Details: scale not given: the % may be the effect or the level left. Format: functional. An outline of the steps:
as §1

Assay [8] relates to Rattus norvegicus. In words: Detoxification of acetaldehyde in aldehyde dehydrogenase inhibitor pyrogallol/ethanol-1-[14C]-treated Sprague-Dawley rat assessed as [14C]-3-acetyl-2,5,5-trimethylthiazolidine-4-carboxylic acid excretion in urine by measuring administered dose of ethanol-1-[14C] at 8.1 mmol/kg, ip administered 1 hr prior to 65 mmol/kg ethanol-1-[14C] treatment measured for 24 hrs by inverse isotope dilution method in presence of Ac2O relative to control. It counts as functional. Details: scale not given: the % may be the effect or the level left. An outline of the steps: as §1

In assay [9] the test system is Rattus norvegicus. The experiment in a line: Detoxification of acetaldehyde in ethanol-1-[14C]-treated Sprague-Dawley rat assessed as [14C]-3-acetyl-2-methylthiazolidine-4-carboxylic acid in urine by measuring administered dose of ethanol-1-[14C] at 10 mmol/kg, ip administered 1 hr prior to 65 mmol/kg ethanol-1-[14C] treatment measured for 24 hrs by inverse isotope dilution method in presence of Ac2O relative to control. Format: functional. An outline of the steps: as §1

The subject of assay [10] is Rattus norvegicus. The experiment in a line: Detoxification of acetaldehyde in aldehyde dehydrogenase inhibitor disuifiram/ethanol-1-[14C]-treated Sprague-Dawley rat assessed as [14C]-3-acetyl-2-methylthiazolidine-4-carboxylic acid excretion in urine by measuring administered dose of ethanol-1-[14C] at 8.3 mmol/kg, ip administered 1 hr prior to 65 mmol/kg ethanol-1-[14C] treatment measured for 24 hrs by inverse isotope dilution method in presence of Ac2O relative to control. Format: functional. Details: scale not given: the % may be the effect or the level left. An outline of the steps: as §1

In assay [11] the test system is Rattus norvegicus. In words: Detoxification of acetaldehyde in ethanol-1-[14C]-treated Sprague-Dawley rat assessed as [14C]-3-acetyl-2,5,5-trimethylthiazolidine-4-carboxylic acid excretion in urine by measuring administered dose of ethanol-1-[14C] at 8 mmol/kg, po administered with 65 mmol/kg ethanol-1-[14C] measured for 24 hrs by inverse isotope dilution method in presence of Ac2O relative to control. It counts as functional. The essentials: as §1

The subject of assay [12] is Rattus norvegicus. In words: Detoxification of acetaldehyde in ethanol-1-[14C]-treated Sprague-Dawley rat assessed as [14C]-3-acetyl-2-methylthiazolidine-4-carboxylic acid excretion in urine by measuring administered dose of ethanol-1-[14C] at 7.4 mmol/kg, po administered 1 hr prior to 65 mmol/kg ethanol-1-[14C] treatment measured for 24 hrs by inverse isotope dilution method in presence of Ac2O relative to control. Format: functional. An outline of the steps: as §1

Activity calls are given as the source filed them. The calls are words filed in the database; no cut-off is given here.

For `NC(CCSSCCC(N)C(=O)O)C(=O)O` (racemic), the outcome in the assay with Rattus norvegicus [1] was inactive.

For the compound `CC(C)(S)[C@@H](N)C(=O)O` [PENICILLAMINE], the Activity in the assay with Rattus norvegicus [2] amounted to 0.4%; with Rattus norvegicus [3], 1.2%; in the assay with Rattus norvegicus [4], 0.5%; in the assay on Rattus norvegicus [5], 2.7%; with Rattus norvegicus [6] it was 7.6%; with Rattus norvegicus [7] it was 3.3%. In addition, the Activity in the assay with Rattus norvegicus [8] was determined as 1.1%. In addition, in the assay on Rattus norvegicus [1], the result was Active.

Take `N[C@@H](CS)C(=O)O` (stereo in doubt): in the assay with Rattus norvegicus [1], the result was inactive.

Take `N[C@@H](CS)C(=O)O` (stereo in doubt; 2): the outcome in the assay on Rattus norvegicus [1] was inactive.

Turning to `N[C@@H](CS)C(=O)O` (stereo in doubt; 2) [CYSTEINE], the Activity with Rattus norvegicus [9] and with Rattus norvegicus [10] was 0% each time.

For the compound `CC(=O)NC(C(=O)O)C(C)(C)S` (centres undefined) [N-ACETYL PENICILLAMINE], the Activity with Rattus norvegicus [11] was 0%. In the assay on Rattus norvegicus [1], the outcome was inactive.

On to `NC(CCS)C(=O)O` (racemic), for which, in the assay on Rattus norvegicus [1], the result was inactive.

As to `NC1CCSC1=O` (racemic), the outcome in the assay with Rattus norvegicus [1] was inactive.

For `CC(=O)N[C@@H](CS)C(=O)O` [ACETYLCYSTEINE], the Activity with Rattus norvegicus [12] was 0%. Further, the result in the assay with Rattus norvegicus [1] was inactive.

The values above are taken from ChEMBL document CHEMBL3272120, “2,5,5-Trimethylthiazolidine-4-carboxylic acid, a D(-)-penicillamine-directed pseudometabolite of ethanol. Detoxication mechanism for acetaldehyde” (1978).
